Measured values from publication PMC6557127 (Journal of molecular and cellular cardiology, 2019).

Assays:
[1] = target: natriuretic peptide clearance receptor (NPRC), tagged with green fluorescence protein (UniProt P17342); assay: AlphaScreen or HTRF
Plasma CNP-like levels = type: in vivo, Fischer rats; conditions: low, medium and high dose (4.55, 45.5, 455 pmol/kg/min) IV infusion 75 min, normal rats, RIA, n=4/group
Method in brief: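 They then received a 75 min continuous IV infusion (15 min lead-in) of native peptide, analogue or 0.9% saline vehicle with inulin. Infusion rate was weight-adjusted. Blood was taken after the 60 min clearance period. A non-equilibrium RIA used a CNP-sequence antibody (standard curve 0.5–128 pg; <1% cross-reactivity with ANP, BNP).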

[2] = system: human renal fibroblasts (HRFs); assay: Live-cell real-time proliferation imaging; type: cell-based; conditions: 10^−6 M, similar to vehicle (Supplemental Table 1)
[3] = system: human cardiac fibroblasts (HCFs); assay: cGMP generation in human primary cardiac fibroblasts; type: cell-based; conditions: 10^−8, 10^−7 and 10^−6 M, 10 min, 0.5 mM IBMX, cGMP ELISA, vs vehicle
Method in brief: (§1)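 Primary human cardiac and renal fibroblasts, checked for purity by vimentin staining, were used at passages 4–8. Cells grown to 80% confluency were treated for 10 min with buffer (HBSS, 0.1% BSA, 2 mM HEPES, 0.5 mM IBMX) alone or with test compound at 10−8, 10−7 or 10−6 M. Cells were washed in PBS and lysed in 0.1 M HCl, and intracellular cGMP was measured by ELISA.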

[4] = system: human cardiac fibroblasts (HCFs); assay: Live-cell real-time proliferation imaging; type: cell-based; conditions: 10^−6 M, similar to vehicle (Supplemental Table 1)
[5] = system: human renal fibroblasts (HRFs); assay: Fibroblast proliferation quantified by cell counting, HRFs; type: cell-based; conditions: 10^−6 M, TGFβ−1 5 ng/ml, 72 hours, trypan blue, Cedex XS Analyzer (Supplemental Table 2)
Method in brief: (§2)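 Fibroblasts at passages 4–8, purity checked by vimentin immunostaining, were counted, seeded in complete medium and held overnight at 37 °C, 5% CO2. Medium was replaced with fresh medium containing TGFβ-1 (5 ng/ml) alone or with test compound (10−8, 10−7 or 10−6 M) for 8 or 72 h. Cells were then trypsinized, stained with 0.2% trypan blue and counted on an automated analyzer.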

human pGC-B receptor = target: T1, human pGC-B receptor (Homo sapiens, UniProt P20594); assay: cGMP generation in HEK293 cells overexpressing human pGC-B; type: cell-based; conditions: 10 min; for cGMP generation in HEK293 pGC-B cells compared to vehicle: 10^−8.5 to 10^−6 M, 0.5 mM IBMX, intracellular cGMP ELISA, triplicate
T1 sequence (P20594 23-1047): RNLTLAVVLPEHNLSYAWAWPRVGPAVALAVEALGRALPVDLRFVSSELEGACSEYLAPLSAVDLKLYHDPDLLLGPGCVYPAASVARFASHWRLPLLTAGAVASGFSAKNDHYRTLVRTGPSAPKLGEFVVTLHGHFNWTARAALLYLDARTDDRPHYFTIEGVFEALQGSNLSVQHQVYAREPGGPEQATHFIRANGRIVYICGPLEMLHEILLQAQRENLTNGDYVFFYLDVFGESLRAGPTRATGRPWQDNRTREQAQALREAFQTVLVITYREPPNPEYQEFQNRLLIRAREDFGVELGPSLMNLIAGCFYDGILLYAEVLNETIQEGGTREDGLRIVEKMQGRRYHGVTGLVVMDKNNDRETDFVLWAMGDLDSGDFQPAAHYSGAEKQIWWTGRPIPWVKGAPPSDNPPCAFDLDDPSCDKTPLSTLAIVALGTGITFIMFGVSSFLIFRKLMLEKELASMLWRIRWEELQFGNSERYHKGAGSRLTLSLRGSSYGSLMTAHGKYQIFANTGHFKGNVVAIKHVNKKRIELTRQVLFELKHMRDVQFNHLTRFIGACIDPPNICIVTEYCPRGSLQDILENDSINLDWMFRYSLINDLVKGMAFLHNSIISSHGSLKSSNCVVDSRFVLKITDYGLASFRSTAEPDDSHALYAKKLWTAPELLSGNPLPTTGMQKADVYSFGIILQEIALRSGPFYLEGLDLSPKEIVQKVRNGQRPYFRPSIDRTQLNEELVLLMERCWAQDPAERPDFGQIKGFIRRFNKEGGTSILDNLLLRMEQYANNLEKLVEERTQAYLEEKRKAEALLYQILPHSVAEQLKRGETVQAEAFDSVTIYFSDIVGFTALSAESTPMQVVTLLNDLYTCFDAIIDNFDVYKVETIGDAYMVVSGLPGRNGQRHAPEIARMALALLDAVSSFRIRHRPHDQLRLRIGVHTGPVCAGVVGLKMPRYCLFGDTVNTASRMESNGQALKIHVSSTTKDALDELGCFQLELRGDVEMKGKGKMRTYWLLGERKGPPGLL
Method in brief: (§3)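 HEK293 cells stably expressing human pGC-A or pGC-B, or parental cells, were kept in DMEM with 10% FBS and 250 ug/ml G418. Cells were grown overnight to 80–90% confluency. They were treated for 10 min with serial concentrations (10−10 to 10−6 M) in HBSS containing 0.1% BSA, 2 mM HEPES and 0.5 mM IBMX; buffer alone served as vehicle. After a PBS wash and lysis in 0.1 M HCl, intracellular cGMP was measured by ELISA.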

[6] = Blood pressure and renal function with acute IV infusion; type: in vivo, Fischer rats; conditions: mean ± SEM, n=4/group; for UV (urine flow): 60 min clearance; for UNaV (urinary sodium excretion rate): flame photometry; for GFR (glomerular filtration rate): inulin clearance; for ΔMAP (change in mean arterial pressure): normal rats
Method in brief: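 Male Fischer rats (about 2 months, 200–250 g) under isoflurane (2–3% in oxygen) had jugular vein, carotid artery and bladder catheters. After 30 min equilibration with IV inulin and saline, test compound or 0.9% saline vehicle was infused IV with inulin for 75 min, including a 15 min lead-in. BP was recorded and urine collected over a 60 min clearance period. Urinary sodium was measured by flame photometry and inulin by anthrone; GFR was taken from inulin clearance. n=4/group.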

[7] = system: human cardiac fibroblasts (HCFs); assay: Fibroblast proliferation quantified by cell counting, HCFs; type: cell-based; conditions: 10^−6 M, TGFβ−1 5 ng/ml, 72 hours, trypan blue, Cedex XS Analyzer (Supplemental Table 2)
Method in brief: as §2

[8] = system: human cardiac fibroblasts (HCFs); assay: Differentiation to myofibroblasts; type: cell-based; conditions: 10^−6 M, TGFβ−1 5 ng/mL
Method in brief: (§4)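 Fibroblasts were serum-starved in 0.01% FBS for 48 h, then given TGFβ-1 (5 ng/ml) with or without test compound (10−6 M) for 24, 48 and 72 h. For immunostaining, cells were fixed in 4% formaldehyde, permeabilised with 0.2% Triton X-100, and stained with anti-α-SMA (1:200, 4 °C overnight), a Texas Red secondary and DAPI; confocal images were scored as corrected total cell fluorescence. For western blots, NP-40 lysates were probed for α-SMA and normalised to GAPDH.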

[9] = system: human renal fibroblasts (HRFs); assay: cGMP generation in human primary renal fibroblasts; type: cell-based
Method in brief: as §1

parental HEK293 cells = assay: cGMP generation in parental; type: cell-based, human; conditions: levels similar to vehicle treatment (Supplemental Figure 2)
Method in brief: as §3

[10] = system: human renal fibroblasts (HRFs); assay: Differentiation to myofibroblasts; type: cell-based; conditions: 10^−6 M, TGFβ−1 5 ng/mL
Method in brief: as §4

human pGC-A receptor = target: T2, human pGC-A receptor (Homo sapiens, UniProt P16066); assay: cGMP generation in HEK293 cells overexpressing human pGC-A; type: cell-based; conditions: mean±SEM
T2 sequence (P16066 33-1061): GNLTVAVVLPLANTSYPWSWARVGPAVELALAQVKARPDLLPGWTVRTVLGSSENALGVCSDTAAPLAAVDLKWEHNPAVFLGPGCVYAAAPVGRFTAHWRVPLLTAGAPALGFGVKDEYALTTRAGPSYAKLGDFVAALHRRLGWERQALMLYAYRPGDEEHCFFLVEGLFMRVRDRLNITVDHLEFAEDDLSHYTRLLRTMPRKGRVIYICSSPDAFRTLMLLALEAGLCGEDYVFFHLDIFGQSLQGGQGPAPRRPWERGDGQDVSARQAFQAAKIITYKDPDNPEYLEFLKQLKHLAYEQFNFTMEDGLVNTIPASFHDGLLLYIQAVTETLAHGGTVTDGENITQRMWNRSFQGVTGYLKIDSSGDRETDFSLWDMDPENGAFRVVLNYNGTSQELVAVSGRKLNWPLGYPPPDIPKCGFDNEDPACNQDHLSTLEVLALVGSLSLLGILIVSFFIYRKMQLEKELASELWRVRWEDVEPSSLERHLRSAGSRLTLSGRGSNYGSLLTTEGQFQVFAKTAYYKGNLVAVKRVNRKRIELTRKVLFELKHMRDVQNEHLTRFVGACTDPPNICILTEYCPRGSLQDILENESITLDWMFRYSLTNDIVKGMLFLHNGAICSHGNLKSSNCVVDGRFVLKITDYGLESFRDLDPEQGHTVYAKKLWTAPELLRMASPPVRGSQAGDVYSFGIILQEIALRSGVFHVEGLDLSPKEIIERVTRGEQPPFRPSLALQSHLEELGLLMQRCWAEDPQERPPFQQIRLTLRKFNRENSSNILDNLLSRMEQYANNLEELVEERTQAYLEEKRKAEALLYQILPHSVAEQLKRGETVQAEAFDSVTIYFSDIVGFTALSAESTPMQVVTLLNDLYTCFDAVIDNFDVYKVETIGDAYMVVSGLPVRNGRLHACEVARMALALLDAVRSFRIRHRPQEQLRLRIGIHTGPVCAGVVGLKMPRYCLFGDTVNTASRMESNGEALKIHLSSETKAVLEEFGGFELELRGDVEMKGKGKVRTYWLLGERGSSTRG
Method in brief: as §3

[11] = High = 455 pmol/kg/min IV infusion
[12] = Low = 4.55 pmol/kg/min IV infusion
[13] = Medium = 45.5 pmol/kg/min IV infusion
[14] = 48 and 72 hours (data not shown)
[15] = 24 hours, immunostaining and western blotting

Chain of natriuretic peptide clearance receptor (NPRC), tagged with green fluorescence protein (P17342 27-541): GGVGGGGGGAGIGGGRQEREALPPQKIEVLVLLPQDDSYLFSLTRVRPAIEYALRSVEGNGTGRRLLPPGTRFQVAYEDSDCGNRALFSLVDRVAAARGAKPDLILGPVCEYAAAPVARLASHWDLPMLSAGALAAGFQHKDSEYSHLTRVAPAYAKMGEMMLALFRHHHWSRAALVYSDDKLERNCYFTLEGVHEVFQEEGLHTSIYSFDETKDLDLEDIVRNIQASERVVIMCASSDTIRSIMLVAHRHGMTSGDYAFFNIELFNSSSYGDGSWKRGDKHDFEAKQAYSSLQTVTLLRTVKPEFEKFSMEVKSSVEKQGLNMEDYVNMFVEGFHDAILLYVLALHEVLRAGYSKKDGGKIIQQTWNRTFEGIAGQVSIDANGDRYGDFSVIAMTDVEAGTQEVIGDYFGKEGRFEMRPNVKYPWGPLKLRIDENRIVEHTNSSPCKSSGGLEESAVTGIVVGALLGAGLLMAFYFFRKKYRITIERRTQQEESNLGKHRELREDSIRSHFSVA

Row | Substance | Plasma CNP-like levels (CLL) (Plasma CNP-like levels) | cGMP generation in HEK293 pGC-B cells compared to vehicle (human pGC-B receptor) | UV (urine flow) [6, 11] [µL/min] | UNaV (urinary sodium excretion rate) [6, 11] [uEq/min] | GFR (glomerular filtration rate) [6, 11] [mL/min] | UV (urine flow) [6, 12] [µL/min] | UNaV (urinary sodium excretion rate) [6, 12] [uEq/min] | GFR (glomerular filtration rate) [6, 12] [mL/min] | ΔMAP (change in mean arterial pressure) [6, 12] [mmHg] | UV (urine flow) [6, 13] [µL/min] | UNaV (urinary sodium excretion rate) [6, 13] [uEq/min] | GFR (glomerular filtration rate) [6, 13] [mL/min] | ΔMAP (change in mean arterial pressure) [6, 13] [mmHg] | cGMP generation in parental HEK293 cells (parental HEK293 cells) | also measured
1 | C53, the 53-AA intermediate form of proCNP processing (peptide) | – | – | – | – | – | – | – | – | – | – | – | – | – | – | AlphaScreen signal [1]: 200
2 | NH2 - DLRVDTKSRAAWARLLQEHPNARKYKGANKKGLSKGCFGLKLDRIGSMSGLGC – COOH [C53] | increased plasma CLL levels in a dose-dependent manner | significant cGMP generation | 13.5 ± 2.0 | 1.1±0.3 | 1.1 ± 0.2 | 13.3 ± 2.0 | 0.9±0.2 | 1.2 ± 0.1 | −0.5±1.0 | 11.3 ± 0.8 | 1.0±0.1 | 1.5 ± 0.1 | −1.4±1.1 | did not generate cGMP | HRFs proliferation in the absence of TGFβ−1 stimulation [2]: had no effect on proliferation; Intracellular cGMP in HCFs [3]: increased intracellular cGMP levels; HCFs proliferation in the absence of TGFβ−1 stimulation [4]: had no effect on proliferation; TGFβ−1 induced HRFs proliferation by cell counting [5]: suppressed TGFβ−1 induced proliferation; pGC-B receptor potency compared to CNP (human pGC-B receptor; HEK293 pGC-B cells, 10^−10 to 10^−6 M, cGMP ELISA): no difference observed; ΔMAP (change in mean arterial pressure) [6, 11]: −3.7±2.6 mmHg; TGFβ−1 induced HCFs proliferation by cell counting [7]: suppressed TGFβ−1 induced proliferation; Reduction of differentiation of HCFs to myofibroblasts [8, 14]: not sustained; Differentiation of HCFs to myofibroblasts (α-SMA expression) [8, 15]: significantly reduced the differentiation; Intracellular cGMP in HRFs ([9]; 10^−8, 10^−7 and 10^−6 M, 10 min, 0.5 mM IBMX, cGMP ELISA, vs vehicle, dose-dependent): increased intracellular cGMP levels; cGMP values in HRFs compared to HCFs ([9]; ratio HRFs/HCFs): 16 fold; Reduction of differentiation of HRFs to myofibroblasts [10, 14]: not sustained; Differentiation of HRFs to myofibroblasts (α-SMA expression) [10, 15]: significantly reduced the differentiation
3 | NH2-GLSKGCFGLKLDRIGSMSGLGC-COOH [CNP, C-type natriuretic peptide, reference compound] | increased plasma CLL levels in a dose-dependent manner | significant cGMP generation | 9.8 ± 0.3 | 0.9±0.1 | 1.3 ± 0.1 | 11.3 ± 1.0 | 0.8±0.1 | 1.2 ± 0.1 | −0.9±0.9 | 10.0 ± 0.9 | 0.7±0.1 | 1.2 ± 0.2 | −1.9±0.5 | did not generate cGMP | –
4 | b-type natriuretic peptide [BNP] | – | – | – | – | – | – | – | – | – | – | – | – | – | – | cGMP in HEK293 pGC-A cells (human pGC-A receptor; 10^−6 M): 1028±73 pmol/mL; cGMP in HEK293 pGC-A cells (human pGC-A receptor; 10^−8 M): 385±66 pmol/mL; cGMP in HEK293 pGC-A cells (human pGC-A receptor; 10^−10 M): 5±1 pmol/mL
